Data reported in ChEMBL document CHEMBL4819003, “Optimization of novel oxidative DIMs as Nur77 modulators of the Nur77-Bcl-2 apoptotic pathway” (Eur J Med Chem, 2021).
Blank lines part the entries; values can stand above or below the compound they belong to. Active and inactive are the calls of the source. The rule behind the calls is not given here.

Key:
[1] = Clearance in female Sprague-Dawley rat at 0.5 mg/kg, iv measured for 36 hrs by LC-MS/MS analysis; assay type: ADME, organism-based; settings: in vivo
[2] = Cmax in female Sprague-Dawley rat at 0.5 mg/kg, iv measured for 36 hrs by LC-MS/MS analysis; assay type: ADME, organism-based; set-up: route intravenous, time 36 hrs, dose 0.5 mg/kg; settings: in vivo
[3] = Half life in male Sprague-Dawley rat at 0.5 mg/kg, iv measured for 36 hrs by LC-MS/MS analysis; assay type: ADME, organism-based; settings: in vivo
[4] = Oral bioavailability in female Sprague-Dawley rat at 5 mg/kg measured for 36 hrs by LC-MS/MS analysis; assay type: ADME, organism-based; settings: in vivo
Summary of the method: (§1)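 Sprague-Dawley rats (200–220 g), three males and three females per route group. Dosed 5 mg/kg orally or 0.5 mg/kg IV as a solution in DMSO/T-80/H2O (1:5:94 by volume). Heparinized blood was drawn from 5 min to 36 h after IV and 1–36 h after oral dosing. Plasma was protein-precipitated with methanol (2% HCl) plus carbamazepine internal standard and assayed by LC-MS/MS. Parameters were taken from concentration-time data; n = 3 per sex, mean ± SD.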

[5] = Tmax in male Sprague-Dawley rat at 5 mg/kg, po measured for 36 hrs by LC-MS/MS analysis; assay type: ADME, organism-based; settings: in vivo; summary of the method: as §1
[6] = Half life in female Sprague-Dawley rat at 5 mg/kg, po measured for 36 hrs by LC-MS/MS analysis; assay type: ADME, organism-based; settings: in vivo
[7] = MRT(0 to t) in male Sprague-Dawley rat at 5 mg/kg, po measured for 36 hrs by LC-MS/MS analysis; assay type: ADME, organism-based; settings: in vivo; summary of the method: as §1
[8] = Cmax in male Sprague-Dawley rat at 0.5 mg/kg, iv measured for 36 hrs by LC-MS/MS analysis; assay type: ADME, organism-based; set-up: route intravenous, dose 0.5 mg/kg, time 36 hrs; settings: in vivo
[9] = Selectivity index, ratio of IC50 for human MCF-10A cells to IC50 for human BT-549 cells
[10] = Volume of distribution at steady state in male/female Sprague-Dawley rat at 0.5 mg/kg, iv measured for 36 hrs by LC-MS/MS analysis; assay type: ADME, organism-based; settings: in vivo
Summary of the method: (§2)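 Sprague-Dawley rats (200–220 g), four per route group (2 male, 2 female), given 0.5 mg/kg IV or 5 mg/kg orally in DMSO/T-80/H2O (1:5:94). Heparinized blood was sampled at 5 min–36 h after IV and at 0.5, 1, 3, 4, 6, 8, 10, 12, 24 and 36 h after oral dosing. Plasma was methanol (2% HCl)-precipitated with carbamazepine internal standard and quantified by LC-MS/MS. Parameters reported as mean ± SD.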

[11] = test system: MEF; assay: Induction of apoptosis in mouse MEF cells deficient in Bcl2 assessed as PARP cleavage at 0.5 uM measured after 6 hrs by Western blot assay; assay type: functional, cell-based
Summary of the method: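 Wild-type, Nur77−/− or Bcl-2−/− mouse embryonic fibroblasts grown in DMEM with 10% FBS and treated with 0.5 µM for 6 h. PARP cleavage detected by western blot, primary antibodies at 1:1000, ECL.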

[12] = test system: Mus musculus; assay: Antitumour activity against FVB/N mammary tumor MMTV-PyMT mouse model assessed as inhibition of tumour growth at 3 mg/kg, po administered daily for 14 days; assay type: functional, organism-based; settings: time 14.0 day
Summary of the method: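 Female MMTV-PyMT transgenic mice (FVB/N background), 12 weeks old, randomized n = 6 per group; daily oral gavage 3 mg/kg for 14 days. Dosing solution: DMSO stock diluted in normal saline with 5.0% (V/V) Tween-80 to 3 mg/mL. Tumours weighed at end; mean ± SD, Student's t-test versus untreated controls.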

[13] = test system: HCT-116; assay: Induction of apoptosis in human HCT-116 cells assessed as PARP cleavage at 0.5 uM measured after 6 hrs by western blot assay; assay type: functional, cell-based
Summary of the method: (§3)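 Cells exposed to 0.5 µM for 6 h. Lysates resolved by SDS-PAGE and blotted to PVDF, blocked in 5% milk/TBST, probed with primary antibodies at 1:1000, ECL detection. Apoptosis scored as the densitometric ratio of cleaved PARP band to intact PARP band; mean ± SD, n = 3.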

[14] = test system: HCT-116; assay: Induction of apoptosis in human HCT-116 cells assessed as PARP cleavage at 0.5 uM measured after 6 hrs by western blot assay relative to Di(1H-indol-3-yl)(4-(trifluoromethyl)phenyl)methylium methanesulfonate; assay type: functional
Summary of the method: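 HCT116 cells grown in RPMI-1640 with 10% FBS, exposed to 0.5 μM compound for 6 h. Lysates run on SDS-PAGE and blotted for PARP and cleaved PARP (primary antibodies 1:1000, ECL detection). The cleaved-PARP/PARP band intensity ratio was expressed relative to the reference compound set to 1. Mean ± SD, n = 3.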

[15] = Half life in male/female Sprague-Dawley rat at 5 mg/kg, po measured for 36 hrs by LC-MS/MS analysis; assay type: ADME, organism-based; settings: both, in vivo
[16] = Selectivity index, ratio of IC50 for human MCF-10A cells to IC50 for human MDA-MB-231 cells; assay type: toxicity; settings: MCF-10A cells versus MDA-MB-231 cells, read-out: Ratio IC50
[17] = target: Nuclear receptor subfamily 4immunitygroup A member 1 (Homo sapiens, UniProt P22736); assay: Modulation of Myc-Nur77 (unknown origin) transfected in human HEK293T cells assessed as induction of Myc-Nur77 mitochondrial targeting by measuring increase in Myc-Nur77 accumulation in mitochondria at 0.5 uM measured after 2 hrs by western blot analysis; settings: filed as modulator
Nuclear receptor subfamily 4immunitygroup A member 1, sequence (P22736 whole entry): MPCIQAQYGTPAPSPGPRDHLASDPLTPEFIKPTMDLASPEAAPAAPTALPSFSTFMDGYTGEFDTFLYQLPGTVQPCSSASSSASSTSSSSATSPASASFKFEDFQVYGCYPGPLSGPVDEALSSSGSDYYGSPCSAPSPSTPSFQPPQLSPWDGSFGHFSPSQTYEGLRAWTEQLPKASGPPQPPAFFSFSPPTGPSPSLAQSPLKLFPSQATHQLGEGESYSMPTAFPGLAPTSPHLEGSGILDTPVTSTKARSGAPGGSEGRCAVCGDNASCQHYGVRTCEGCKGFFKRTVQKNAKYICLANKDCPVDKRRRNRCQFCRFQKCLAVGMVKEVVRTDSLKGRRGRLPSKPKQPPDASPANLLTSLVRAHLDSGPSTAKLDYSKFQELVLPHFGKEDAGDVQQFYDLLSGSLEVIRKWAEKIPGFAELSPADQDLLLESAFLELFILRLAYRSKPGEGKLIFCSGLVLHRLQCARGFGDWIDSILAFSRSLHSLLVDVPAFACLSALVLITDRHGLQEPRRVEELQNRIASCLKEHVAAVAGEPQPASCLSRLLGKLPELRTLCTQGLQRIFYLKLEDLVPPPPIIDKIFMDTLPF
Summary of the method: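 HEK293T cells transfected with Myc-Nur77 were exposed to 0.5 μM compound for 2 h. Cells were homogenised in sucrose Buffer D; 500 g then 5000 g spins gave a mitochondrial pellet. Whole-cell and mitochondrial fractions were western blotted for Myc-Nur77, with PARP and Tom20 as fraction-purity markers.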

[18] = test system: MDA-MB-231; assay: Induction of apoptosis in human MDA-MB-231 cells assessed as PARP cleavage at 0.5 uM measured after 6 hrs by western blot assay; assay type: functional, cell-based; summary of the method: as §3
[19] = Half life in male/female Sprague-Dawley rat at 0.5 mg/kg, iv measured for 36 hrs by LC-MS/MS analysis; assay type: ADME, organism-based; settings: both, in vivo
[20] = Clearance in male/female Sprague-Dawley rat at 0.5 mg/kg, iv measured for 36 hrs by LC-MS/MS analysis; assay type: ADME, organism-based; settings: both, in vivo
[21] = Tmax in male/female Sprague-Dawley rat at 5 mg/kg, po measured for 36 hrs by LC-MS/MS analysis; assay type: ADME, organism-based; settings: both, in vivo; summary of the method: as §2
[22] = AUC (0 to t) in male/female Sprague-Dawley rat at 5 mg/kg, po measured for 36 hrs by LC-MS/MS analysis; assay type: ADME, organism-based; set-up: dose 5 mg/kg, time 36 hrs; settings: both, in vivo
Summary of the method: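 Four Sprague-Dawley rats per route (2 male, 2 female; 200–220 g) received 0.5 mg/kg IV or 5 mg/kg PO in DMSO/Tween-80/water (1:5:94). Heparinized blood was taken at 5 min–36 h after IV dosing and at 0.5, 1, 3, 4, 6, 8, 10, 12, 24 and 36 h after oral dosing. Methanol (2% HCl) precipitation with carbamazepine internal standard preceded LC-MS/MS; values are mean ± SD.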

CL [1]: 4.67 mL/min/kg
Cmax [2]: 1640 ng/mL
half-life [3]: 4.05 h
bioavailability [4]: 22.8%
Tmax [5]: 5.33 h
half-life [6]: 6.81 h
MRT last at 36 h [7]: 12.3 h
Cmax [8]: 880 ng/mL
Structure (SMILES): CS(=O)(=O)[O-].FC(F)(F)c1ccc([C+](c2c[nH]c3ccccc23)c2c[nH]c3ccccc23)cc1

Vdss [10]: 3.69 L/kg
half-life [15]: 4.49 h
Activity [17]: Active
half-life [19]: 2.66 h
clearance [20]: 17 mL/min/kg
Tmax [21]: 3 h
AUC(0-t) at 36 h [22]: 734 ng·h/mL
Structure (SMILES): CS(=O)(=O)[O-].Cn1cc([C+](c2ccc(C(F)(F)F)cc2)c2c[nH]c3ccccc23)c2ccccc21
Ratio IC50 [9]: 40
Activity [11]: inactive
Activity [12]: Active
Activity [13]: Active
fold change (FC) [14]: 13.54
selectivity ratio [16]: 40
Activity [18]: Active
